Assay results from ChEMBL document CHEMBL5661979, “Pharmacological inhibition of BMK1 suppresses tumor growth through promyelocytic leukemia protein” (Cancer Cell, 2010).

What was measured:
[1] = target: Mitogen-activated protein kinase kinase kinase 2 (Homo sapiens, UniProt Q9Y2U5); test: Inhibition of MAP3K2 in human HeLa cells lysate pre incubated for 15 mins followed by ADP acyl phosphate probe addition and measured after 10 mins by LC-MS/MS analysis; type: subcellular
[2] = target: T1, Cyclin-dependent kinase 10 (Homo sapiens, UniProt Q15131); test: Inhibition of CDK10 in human HeLa cells lysate pre incubated for 15 mins followed by ATP acyl phosphate probe addition and measured after 10 mins by LC-MS/MS analysis; type: subcellular
T1 sequence (Q15131 whole entry, the tested form may be a part): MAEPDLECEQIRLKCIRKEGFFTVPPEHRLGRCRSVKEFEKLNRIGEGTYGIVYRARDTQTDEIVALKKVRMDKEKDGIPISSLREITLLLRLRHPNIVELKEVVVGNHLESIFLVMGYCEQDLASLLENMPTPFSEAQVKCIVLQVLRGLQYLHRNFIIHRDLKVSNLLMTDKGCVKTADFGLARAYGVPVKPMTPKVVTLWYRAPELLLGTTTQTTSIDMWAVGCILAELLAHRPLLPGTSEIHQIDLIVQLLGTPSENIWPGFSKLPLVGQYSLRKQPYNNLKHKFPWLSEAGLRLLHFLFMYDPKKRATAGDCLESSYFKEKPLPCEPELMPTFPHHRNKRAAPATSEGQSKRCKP
Outline: (§1)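 KiNativ profiling in HeLa lysate (5 mg/mL total protein). Lysate incubated 15 min with inhibitor at 50, 10, 2, 0.8 or 0 μM. ATP or ADP acylphosphate probe then added (5 μM final) and reacted 10 min. Reaction stopped with urea and analysed by targeted MS, using up to four fragment ions per kinase peptide-probe conjugate. % inhibition taken against untreated lysate. Run in duplicate.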

[3] = target: Phosphorylase b kinase gamma catalytic chain, liver/testis isoform (Homo sapiens, UniProt P15735); test: Inhibition of PHKg2 in human HeLa cells lysate pre incubated for 15 mins followed by ATP acyl phosphate probe addition and measured after 10 mins by LC-MS/MS analysis; type: subcellular
Phosphorylase b kinase gamma catalytic chain, liver/testis isoform, sequence (P15735 whole entry, canonical isoform): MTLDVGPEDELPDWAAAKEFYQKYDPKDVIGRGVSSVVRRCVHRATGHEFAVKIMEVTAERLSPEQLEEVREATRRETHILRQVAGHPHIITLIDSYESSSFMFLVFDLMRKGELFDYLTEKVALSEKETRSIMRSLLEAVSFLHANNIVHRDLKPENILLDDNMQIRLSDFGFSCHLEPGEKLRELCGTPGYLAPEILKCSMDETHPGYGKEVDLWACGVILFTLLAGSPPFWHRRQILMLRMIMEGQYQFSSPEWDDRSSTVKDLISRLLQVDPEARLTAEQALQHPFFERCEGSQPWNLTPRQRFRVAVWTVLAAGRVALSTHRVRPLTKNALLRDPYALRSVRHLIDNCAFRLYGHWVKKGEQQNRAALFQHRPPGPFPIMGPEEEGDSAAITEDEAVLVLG

[4] = target: Cyclin-dependent kinase 13 (Homo sapiens, UniProt Q14004); test: Inhibition of CHED in human HeLa cells lysate pre incubated for 15 mins followed by ADP acyl phosphate probe addition and measured after 10 mins by LC-MS/MS analysis; type: subcellular; outline: as §1
Cyclin-dependent kinase 13, sequence (Q14004 whole entry): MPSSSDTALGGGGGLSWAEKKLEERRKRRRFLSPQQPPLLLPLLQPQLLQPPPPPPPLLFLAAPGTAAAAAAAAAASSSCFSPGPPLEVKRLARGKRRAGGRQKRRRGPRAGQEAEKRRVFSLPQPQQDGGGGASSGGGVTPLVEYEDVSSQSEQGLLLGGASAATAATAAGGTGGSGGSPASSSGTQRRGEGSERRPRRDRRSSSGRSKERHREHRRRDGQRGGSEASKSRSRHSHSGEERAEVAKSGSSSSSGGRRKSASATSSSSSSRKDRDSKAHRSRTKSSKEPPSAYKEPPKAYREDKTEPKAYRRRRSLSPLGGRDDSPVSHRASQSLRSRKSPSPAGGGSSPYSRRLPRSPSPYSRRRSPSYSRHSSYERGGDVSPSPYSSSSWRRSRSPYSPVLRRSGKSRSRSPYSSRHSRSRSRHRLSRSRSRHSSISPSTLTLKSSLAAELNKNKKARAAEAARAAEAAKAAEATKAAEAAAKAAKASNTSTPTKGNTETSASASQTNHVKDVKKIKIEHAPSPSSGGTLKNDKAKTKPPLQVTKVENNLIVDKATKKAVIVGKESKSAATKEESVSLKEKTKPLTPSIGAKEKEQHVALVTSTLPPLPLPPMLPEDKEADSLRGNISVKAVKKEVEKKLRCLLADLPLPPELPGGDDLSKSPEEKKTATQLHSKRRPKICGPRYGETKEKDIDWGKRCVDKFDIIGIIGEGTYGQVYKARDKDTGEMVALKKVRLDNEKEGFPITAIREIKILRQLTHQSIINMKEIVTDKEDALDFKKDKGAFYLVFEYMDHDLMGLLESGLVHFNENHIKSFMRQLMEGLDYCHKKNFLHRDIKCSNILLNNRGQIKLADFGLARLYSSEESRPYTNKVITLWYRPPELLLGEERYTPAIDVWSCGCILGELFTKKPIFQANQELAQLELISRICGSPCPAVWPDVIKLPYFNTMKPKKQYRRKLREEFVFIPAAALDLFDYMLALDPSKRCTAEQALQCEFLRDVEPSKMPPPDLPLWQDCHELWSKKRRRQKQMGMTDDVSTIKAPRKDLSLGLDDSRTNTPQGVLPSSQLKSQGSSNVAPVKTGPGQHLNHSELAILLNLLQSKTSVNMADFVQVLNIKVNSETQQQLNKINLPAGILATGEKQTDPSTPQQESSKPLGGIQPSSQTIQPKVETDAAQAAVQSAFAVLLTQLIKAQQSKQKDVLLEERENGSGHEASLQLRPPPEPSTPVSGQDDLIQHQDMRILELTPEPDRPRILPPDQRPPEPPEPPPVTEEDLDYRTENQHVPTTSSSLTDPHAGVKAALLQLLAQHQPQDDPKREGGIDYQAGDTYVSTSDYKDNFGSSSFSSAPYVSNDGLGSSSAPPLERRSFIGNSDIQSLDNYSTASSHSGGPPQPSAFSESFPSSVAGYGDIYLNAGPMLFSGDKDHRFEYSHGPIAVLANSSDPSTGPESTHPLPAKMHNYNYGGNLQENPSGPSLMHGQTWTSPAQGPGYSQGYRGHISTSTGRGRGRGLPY

[5] = Inhibition of PRKX/PRKY in human HeLa cells lysate at 50 uM pre incubated for 15 mins followed by ADP acyl phosphate probe addition and measured after 10 mins by LC-MS/MS analysis relative to control; settings: 25 min, condition cancer
[6] = target: T2, Serine/threonine-protein kinase ULK3 (Homo sapiens) (UniProt Q6PHR2); test: Inhibition of ULK3 in human HeLa cells lysate at 2 uM pre incubated for 15 mins followed by ADP acyl phosphate probe addition and measured after 10 mins by LC-MS/MS analysis relative to control; type: subcellular; settings: time 25.0 min
T2 sequence (whole entry): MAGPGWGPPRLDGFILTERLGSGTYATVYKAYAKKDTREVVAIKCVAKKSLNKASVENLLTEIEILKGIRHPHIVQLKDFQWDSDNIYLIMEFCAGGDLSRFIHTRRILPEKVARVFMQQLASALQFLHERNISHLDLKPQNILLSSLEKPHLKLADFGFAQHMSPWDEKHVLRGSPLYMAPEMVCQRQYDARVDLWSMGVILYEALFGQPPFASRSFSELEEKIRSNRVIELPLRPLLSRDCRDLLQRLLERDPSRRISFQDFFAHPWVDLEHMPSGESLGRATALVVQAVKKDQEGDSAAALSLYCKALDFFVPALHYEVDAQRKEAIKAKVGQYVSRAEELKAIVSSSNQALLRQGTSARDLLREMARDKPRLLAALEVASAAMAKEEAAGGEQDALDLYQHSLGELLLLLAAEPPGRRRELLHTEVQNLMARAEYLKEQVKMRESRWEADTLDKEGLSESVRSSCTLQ

[7] = target: Tyrosine-protein kinase Lyn (Homo sapiens, UniProt P07948); test: Inhibition of LYN in human HeLa cells lysate at 50 uM pre incubated for 15 mins followed by ATP acyl phosphate probe addition and measured after 10 mins by LC-MS/MS analysis relative to control; type: subcellular; settings: time 25.0 min
Tyrosine-protein kinase Lyn, sequence (P07948 2-512 limits assumed): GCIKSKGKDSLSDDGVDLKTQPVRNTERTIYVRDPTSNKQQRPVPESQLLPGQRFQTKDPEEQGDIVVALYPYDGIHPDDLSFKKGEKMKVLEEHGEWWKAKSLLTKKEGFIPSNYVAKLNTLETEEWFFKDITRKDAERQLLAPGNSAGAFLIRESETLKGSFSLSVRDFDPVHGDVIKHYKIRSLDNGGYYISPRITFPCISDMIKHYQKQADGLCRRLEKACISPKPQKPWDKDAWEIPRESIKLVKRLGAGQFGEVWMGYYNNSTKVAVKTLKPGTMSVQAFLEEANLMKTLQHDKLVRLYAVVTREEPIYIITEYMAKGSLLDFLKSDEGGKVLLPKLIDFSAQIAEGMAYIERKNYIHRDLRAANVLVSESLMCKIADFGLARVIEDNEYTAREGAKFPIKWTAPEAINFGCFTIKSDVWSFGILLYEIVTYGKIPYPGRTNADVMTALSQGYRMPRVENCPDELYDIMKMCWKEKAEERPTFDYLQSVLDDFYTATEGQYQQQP

[8] = target: T1, Cyclin-dependent kinase 10; test: Inhibition of CDK10 in human HeLa cells lysate at 50 uM pre incubated for 15 mins followed by ATP acyl phosphate probe addition and measured after 10 mins by LC-MS/MS analysis relative to control; type: subcellular; settings: time 25.0 min; outline: as §1
[9] = target: Mitogen-activated protein kinase 1 (Homo sapiens, UniProt P28482); test: Inhibition of ERK2 in human HeLa cells lysate pre incubated for 15 mins followed by ATP acyl phosphate probe addition and measured after 10 mins by LC-MS/MS analysis; type: subcellular
[10] = target: Serine/threonine-protein kinase Chk2 (Homo sapiens, UniProt O96017); test: Inhibition of CHK2 in human HeLa cells lysate at 50 uM pre incubated for 15 mins followed by ADP acyl phosphate probe addition and measured after 10 mins by LC-MS/MS analysis relative to control; type: subcellular; settings: time 25.0 min
Serine/threonine-protein kinase Chk2, sequence (O96017 whole entry): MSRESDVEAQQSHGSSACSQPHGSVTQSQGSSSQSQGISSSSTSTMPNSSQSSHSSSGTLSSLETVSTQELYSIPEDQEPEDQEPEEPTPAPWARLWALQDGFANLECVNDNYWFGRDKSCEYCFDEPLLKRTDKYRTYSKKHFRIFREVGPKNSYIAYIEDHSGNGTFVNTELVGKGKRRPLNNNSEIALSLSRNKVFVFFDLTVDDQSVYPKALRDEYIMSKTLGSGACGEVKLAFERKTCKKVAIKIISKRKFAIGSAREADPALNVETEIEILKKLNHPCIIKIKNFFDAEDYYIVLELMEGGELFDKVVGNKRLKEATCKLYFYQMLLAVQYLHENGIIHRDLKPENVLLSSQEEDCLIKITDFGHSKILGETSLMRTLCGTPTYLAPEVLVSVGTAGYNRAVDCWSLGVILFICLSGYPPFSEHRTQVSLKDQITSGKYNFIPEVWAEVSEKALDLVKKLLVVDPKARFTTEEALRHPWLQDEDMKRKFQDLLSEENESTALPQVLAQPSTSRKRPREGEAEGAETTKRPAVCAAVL

[11] = target: Mitogen-activated protein kinase 3 (Homo sapiens, UniProt P27361); test: Inhibition of ERK1 in human HeLa cells lysate at 2 uM pre incubated for 15 mins followed by ADP acyl phosphate probe addition and measured after 10 mins by LC-MS/MS analysis relative to control; type: subcellular; settings: time 25.0 min
[12] = target: T2, Serine/threonine-protein kinase ULK3 (Homo sapiens); test: Inhibition of ULK3 in human HeLa cells lysate at 50 uM pre incubated for 15 mins followed by ADP acyl phosphate probe addition and measured after 10 mins by LC-MS/MS analysis relative to control; type: subcellular; settings: time 25.0 min
[13] = Half life in Sprague-Dawley rat at 1 mg/kg, iv measured up to 8 hrs by LC-MS/MS analysis; type: ADME, organism-based; settings: in vivo
[14] = target: T3, Aurora kinase A (Homo sapiens) (UniProt O14965); test: Inhibition of AurA in human HeLa cells lysate at 10 uM pre incubated for 15 mins followed by ATP acyl phosphate probe addition and measured after 10 mins by LC-MS/MS analysis relative to control; type: subcellular; settings: time 25.0 min
T3 sequence (whole entry): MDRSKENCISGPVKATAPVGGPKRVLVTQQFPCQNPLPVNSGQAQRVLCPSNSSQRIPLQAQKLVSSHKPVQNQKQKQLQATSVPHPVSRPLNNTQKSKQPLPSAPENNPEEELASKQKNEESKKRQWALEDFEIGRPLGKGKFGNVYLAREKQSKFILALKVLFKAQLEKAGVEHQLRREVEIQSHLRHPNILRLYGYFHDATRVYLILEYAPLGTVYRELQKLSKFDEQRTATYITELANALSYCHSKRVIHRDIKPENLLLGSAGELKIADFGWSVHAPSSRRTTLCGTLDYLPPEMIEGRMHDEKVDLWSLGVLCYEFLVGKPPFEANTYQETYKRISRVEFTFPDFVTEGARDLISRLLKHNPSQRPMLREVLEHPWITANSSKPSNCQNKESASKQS
Outline: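 KiNativ-type profiling in HeLa lysate (5 mg/mL total protein). Lysate preincubated 15 min with inhibitor at 50, 10, 2, 0.8 or 0 μM, then ATP or ADP acylphosphate probe added (5 μM final) for 10 min. Reaction stopped with urea and analysed by targeted MS, using up to four fragment ions per kinase peptide-probe conjugate. % inhibition calculated against untreated lysate. Duplicate reactions.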

[15] = target: Tyrosine-protein kinase CSK (Homo sapiens, UniProt P41240); test: Inhibition of CSK in human HeLa cells lysate at 2 uM pre incubated for 15 mins followed by ATP acyl phosphate probe addition and measured after 10 mins by LC-MS/MS analysis relative to control; type: subcellular; settings: time 25.0 min
[16] = target: Ribosomal protein S6 kinase alpha-3 (Homo sapiens, UniProt P51812); test: Inhibition of RSK2 domain 2 in human HeLa cells lysate at 10 uM pre incubated for 15 mins followed by ADP acyl phosphate probe addition and measured after 10 mins by LC-MS/MS analysis relative to control; type: subcellular; settings: time 25.0 min
[17] = target: Serine/threonine-protein kinase PLK4 (Homo sapiens) (UniProt O00444); test: Inhibition of PLK4 (unknown origin) assessed as remaining activity at 10 uM by ATP-competition binding assay relative to control
Serine/threonine-protein kinase PLK4 (Homo sapiens), sequence (O00444 whole entry): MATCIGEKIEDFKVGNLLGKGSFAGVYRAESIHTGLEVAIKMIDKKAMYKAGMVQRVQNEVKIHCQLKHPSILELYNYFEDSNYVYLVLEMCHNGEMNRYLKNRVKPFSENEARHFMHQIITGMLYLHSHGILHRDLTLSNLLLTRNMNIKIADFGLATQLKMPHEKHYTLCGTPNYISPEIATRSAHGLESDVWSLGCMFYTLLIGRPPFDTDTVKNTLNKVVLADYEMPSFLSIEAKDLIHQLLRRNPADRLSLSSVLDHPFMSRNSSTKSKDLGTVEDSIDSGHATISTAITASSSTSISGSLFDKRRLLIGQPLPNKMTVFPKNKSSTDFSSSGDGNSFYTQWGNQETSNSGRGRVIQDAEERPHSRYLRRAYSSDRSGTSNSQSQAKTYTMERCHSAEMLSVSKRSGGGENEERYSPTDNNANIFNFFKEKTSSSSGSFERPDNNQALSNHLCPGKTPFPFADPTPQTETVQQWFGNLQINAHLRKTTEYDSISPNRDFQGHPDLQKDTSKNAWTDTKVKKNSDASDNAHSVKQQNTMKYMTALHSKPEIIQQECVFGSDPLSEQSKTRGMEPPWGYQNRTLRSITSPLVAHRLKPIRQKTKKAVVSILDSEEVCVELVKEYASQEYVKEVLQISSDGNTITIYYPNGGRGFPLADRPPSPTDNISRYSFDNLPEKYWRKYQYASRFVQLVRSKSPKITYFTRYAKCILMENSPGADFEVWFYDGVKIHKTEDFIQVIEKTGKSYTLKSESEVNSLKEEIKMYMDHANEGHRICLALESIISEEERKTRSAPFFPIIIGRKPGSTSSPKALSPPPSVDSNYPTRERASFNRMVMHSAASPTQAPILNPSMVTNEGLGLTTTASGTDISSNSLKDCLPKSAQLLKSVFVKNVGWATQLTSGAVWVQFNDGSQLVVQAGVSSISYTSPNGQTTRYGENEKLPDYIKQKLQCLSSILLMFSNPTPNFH

Mitogen-activated protein kinase kinase kinase 2, sequence (Q9Y2U5 whole entry): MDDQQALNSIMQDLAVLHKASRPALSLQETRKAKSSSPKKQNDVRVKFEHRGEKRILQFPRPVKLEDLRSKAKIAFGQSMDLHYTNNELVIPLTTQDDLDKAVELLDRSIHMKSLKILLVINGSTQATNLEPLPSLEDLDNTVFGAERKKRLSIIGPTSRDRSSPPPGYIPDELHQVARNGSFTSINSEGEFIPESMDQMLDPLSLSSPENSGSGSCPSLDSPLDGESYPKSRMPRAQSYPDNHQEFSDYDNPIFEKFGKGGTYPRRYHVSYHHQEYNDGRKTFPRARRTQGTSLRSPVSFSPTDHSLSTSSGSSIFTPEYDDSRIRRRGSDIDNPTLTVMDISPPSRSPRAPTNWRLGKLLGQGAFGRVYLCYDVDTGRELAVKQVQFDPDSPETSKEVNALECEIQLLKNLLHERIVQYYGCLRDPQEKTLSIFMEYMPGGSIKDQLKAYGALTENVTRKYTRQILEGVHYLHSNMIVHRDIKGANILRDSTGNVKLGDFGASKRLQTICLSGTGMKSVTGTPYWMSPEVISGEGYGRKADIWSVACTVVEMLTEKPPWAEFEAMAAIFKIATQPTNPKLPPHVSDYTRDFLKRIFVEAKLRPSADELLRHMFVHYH

CCOc1cc(N2CCC(O)CC2)ccc1Nc1ncc2c(n1)N(C)c1ccccc1C(=O)N2C
IC50 [1]: > 50 µM | IC50 [2]: > 50 µM | IC50 [3]: > 50 µM | IC50 [4]: > 50 µM | inhibition at 50 µM [5]: -27.3% | inhibition [6]: 18.8% | inhibition [7]: -5.2% | inhibition [8]: -0.4% | IC50 [9]: > 50 µM | inhibition [10]: -2.7% | inhibition [11]: 16.2% | inhibition [12]: 19.4% | half-life [13]: 2 h | inhibition [14]: 2.3% | inhibition [15]: -4.4% | inhibition [16]: -5.7% | Activity [17]: 2.8%
